Reference: the EternaBench riboswitch data

Tested on: MS2 coat protein
Test: apparent Kd, MS2 coat protein; higher = weaker binding; RNA-MaP array; FMN 200 µM where present
Method in brief: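 Green signal from SNAP-549-labelled MS2 coat protein was normalised to red-channel RNA signal and to the median Fmax of control clusters. The protein was titrated from 0.7 or 1.5 nM, doubling to 3 µM, without and then with constant ligand, over designs transcribed by stalled E. coli RNA polymerase on Illumina sequencing-chip clusters, in 100 mM Tris-HCl pH 7.5, 80 mM KCl, 4 mM MgCl2, BSA, DTT, yeast tRNA and Tween-20. The apparent Kd is the median of filtered per-cluster binding-curve fits.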

[1] = designed as: ON switch for flavin mononucleotide, no ligand
[2] = ligand present: flavin mononucleotide, designed as: ON switch for flavin mononucleotide
[3] = designed as: OFF switch for flavin mononucleotide, no ligand
[4] = ligand present: flavin mononucleotide, designed as: OFF switch for flavin mononucleotide

Sequence | apparent Kd [1] | apparent Kd [2] | apparent Kd [3] | apparent Kd [4]
AAAUGGAACUAAGGAUAUCUGUAUUUUGUUGAAACAUGAGGAUCACCCAUGUUCAUGAAAUUAUAGGAGAAGGUAGAUCCAUAA | 4.51 nM | 4.6 nM |  | 
UGUUCGUCAGGAUAUUCUACUUAUUACAUGAGGAUCACCCAUGUGUAUGUACAAGGGUGUGAAGAAGGGACUUUUU |  |  | 719 nM | 260 nM
CGGUGCUGAGGAUAUACAUGAGGAUCACCCAUGUGUGCCAGCUAGCUGACUGGCACUUGUAGAAGGCAGUACUG |  |  | 12.7 nM | 24.2 nM
AAAAAACAUGAGGAUCACCCAUGUCAGGAUAUCGUAAAAAAAAAAAAAAAAAAAAAUGCGAGAAGGGACUGGAA |  |  | 87.4 nM | 125 nM
UGGACCGAGCUGUCGGUUGACUCUUAGGAUAUGACAUGAGGAUCACCCAUGUGGGAUCUAAAUUGUCAGAAGGAGGGUUCUGGG |  |  | 283 nM | 51.4 nM
UUAAUCUAUACAGGAUAUCCAUACGCUGCAUACGGAGAAGGGUAACAAUCAUGAGGACAUGAGGAUCACCCAUGUUGUGACCAU | 198 nM | 97.1 nM |  | 
AAAAUGUCAGGAUAUGCGAAGGCGUCUGAUAGACGAGGCUAGCAGAAGGGACAUGAGGAUCACCCAUGUAAAAA |  |  | 52.6 nM | 152 nM
UAUAUAUAGUAAGGAUAUGUAAUUAUUUAAUAAACAGAAGGUACUGACAUGAGGAUCACCCAUGUUUUAGUGUGGGCAUGUAGA |  |  | 80.5 nM | 135 nM
AAAAGCAAAGGAUAUACAUGAGGAUCACCCAUGUAAAAAAGAAAAGAGUAUAUGGCAUGUAGAAGGUUGCGUGG |  |  | 34.5 nM | 49.8 nM
CGAUAUAUGAAGGGCUAAUGCCCACAUGAGGAUCACCCAUGUAGAAGGCGAUCCGCAACGCGGAUCGAGGAUAUAUAGUAUACA |  |  | 9.02 nM | 9.66 nM
UGAGUGCGUGUUAGGAUAUGGUUUGGUGUUUCGGGCUAGAAGGGACAUGAGGAUCACCCAUGUAAUUGGCGGGU |  |  | 253 nM | 250 nM
GGCUGGUGACAGCAUCCAUCAAAACAUGAGGAUCACCCAUGUAGAAGGCUGUACGGUUACCGUACAGAGGAUAUACAAUGAUGC |  |  | 13.7 nM | 28.5 nM
AGGAUCUCAGUCAGGAUAUGUGUCUUCAAAGUACGGCAGAAGGGACAUGAGGAUCACCCAUGUUAGCCACCUUU |  |  | 26.6 nM | 69.1 nM
CUUCGACAUGAGGAUCACCCAUGUCAGGAUAUUGUGUAUCGGGUGUUGGACGGAUAGGCAAGAAGGGAUGUGUG |  |  | 34.7 nM | 30.1 nM
AUUAUAUAGAUAGGAUAUAGAAUAUUAUUUUAACAUGAGGAUCACCCAUGUAACCUUAUGUGUAGCUAGAAGGAUCAUUUAUUA |  |  | 80.3 nM | 113 nM
CUGCUCGUAGAGAAGGCGUGGGCACAUGAGGAUCACCCAUGUCGCAGUACGAGGAUAUUUGCCGGCCCGCCCAAAAUGGCGCGA | 220 nM | 96.2 nM |  | 
CUUGGUACUCGAGGAUAUCACAUGAACUACCGAACAUGAGGAUCACCCAUGUGAGAAGGCGAGUUCUGUCCGAUAAAAUUACUC |  |  | 6.68 nM | 11 nM
CCCUUUAGAAAAGGGACAUGAGGAUCACCCAUGUAGGCUGCACAGGAUAUCGAUCGGAGGCGGUACGAGAAGGGUGAUGUCAUU | 58.3 nM | 72.1 nM |  | 
AGACUGAAGCAAGGAUAUUGUAAGGUUAUCGUACAAGAAGGUGCUGUUUAUGUCUCUUAACAUGAGGAUCACCCAUGUUUUGAA | 18.4 nM | 18.1 nM |  | 
CUAGUACAUGAGGAUCACCCAUGUCAGGAUAUUGGAUAUGCCUUGGAAUACAUGUUUACAAGAAGGGACUAUAG |  |  | 23 nM | 21.7 nM
ACAUGCAUAGCGAUAUGAUCGAAAAGUCAUGUCGCAAAAUUUAGAAGGACAUGAGGAUCACCCAUGUAGGAUAUGGGAGCAUGA | 57.9 nM | 13.2 nM |  | 
CGCUACGUUUCGUAGCAGCUAGGUGAGGAUAUUCAAUUUUUCACAUGAGGAUCACCCAUGUAUGUGAAGAAGGCGCCUAGAAAA | 11 nM | 4.78 nM |  | 
UACAACUUCGUAGGAUAUGUAUAUAAUUUCUACAUGAGGAUCACCCAUGUUAGCAUUUUUUAUUGACAGAAGGACGUAAUCUAA | 7.55 nM | 5.89 nM |  | 
GGAUGACAAAGUCAUCCAUAACGAACAUGAGGAUCACCCAUGUAGGAUAUGCUUCUCAAAGAGAAGCAGAAGGACAUGUGCCUU |  |  | 36.7 nM | 258 nM

Sequence | apparent Kd [1] | apparent Kd [2] | apparent Kd [3] | apparent Kd [4]
UUAUUUUUACAGAAGGUUUAAUAAUAUGUAUGAGAAGGAUAUGUAACAUGAGGAUCACCCAUGUUUCAUCUAUAUGAGGAUCAU |  |  | 6.61 nM | 5.57 nM
AAUAUAGAGCUGGAAUAAAACAUCACAUGAGGAUCACCCAUGUAGGAUAUCAGCACGAUAAGUGCUGAGAAGGACAUCCAGCUC |  |  | 14.9 nM | 14.1 nM
AAAUUUUGUCAAGGAUAUGUAUAAAAGAGAAGAAAACAUGAGGAUCACCCAUGUAUAUGGUGGGAACAGAAGGUGAAUAAGUAA |  |  | 164 nM | 154 nM
UUAGAAUUGUUAGGAUAUUAAUUAUUUUUUAGUAUGAUCUACAUGAGGAUCACCCAUGUUAAAUAUAAGAAGGAACGUUUUAUU |  |  | 51.8 nM | 52 nM
AUGAAGAGGCAAGGAUAUCGAGUGCUGGGCCUAUACAUGAGGAUCACCCAUGUCCUGGCAGGACGUGAGAAGGUGUAUCUAAUA | 217 nM | 343 nM |  | 
AACAGGACAGGAUAUACAUGAGGAUCACCCAUGUGAGAAUUAAGUAGAUUACCACAAAGUAGAAGGGUCCUGGA |  |  | 50.4 nM | 87.2 nM
UCAUUUAAUACAGGAUAUGUUAUUAUACAGUUGUUUGGUUAUUACAUUAUAACAGAAGGGUAGAACAUGAGGAUCACCCAUGUA | 179 nM | 79.4 nM |  | 
AGAUGGUAGAGAGGAUAUCAUGUGCUGACAUGAGGAUCACCCAUGUAGGGACGUCAGUCCAAUUAUGAGAAGGCUCUACCAUCU | 49.4 nM | 40.2 nM |  | 
GUCAGCUCGUGAGGAUAUACAACACUCCUUCGGCAGUGUAUUAAGAUCACAUGAGGAUCACCCAUGUAGAAGGCACGAGCUGAU |  |  | 14.8 nM | 201 nM
UCAUAACAUGAGGAUCACCCAUGUCAGGAUAUGAUACUAUGUACUUCGGUACAUAGUAUCAGAAGGGACAUACU |  |  | 96.8 nM | 153 nM
UAUAUUUAUGUAGGAUAUGGUAUAUAAAAUAUACCAGAAGGACAUGAGGAUCACCCAUGUAUGAAAUUCCAUAAUAAGCGUGUA |  |  | 12.2 nM | 13.8 nM
AUACAUGAGGAUCACCCAUGUAAUUAAUUAACUAGUAAGAUCUAGGAUAUCAGCUCGAAUAGAGCUGAGAAGGAGAUCACAUGU | 34 nM | 15.4 nM |  | 
GCACAUGAUACAGGAUAUGUAUUGGUAUUUAUAUACAGUUAUAUAAUAUUUACAGAAGGGUAUACAUGAGGAUCACCCAUGUGC |  |  | 81.3 nM | 41.7 nM
UGCUUCGUGUAAGGAUAUGCAGCCGUUUCGGCUGCAGAAGGUACUAUAAUACAUGAGGAUCACCCAUGUCUCUCGCUUUGCGGG | 63.6 nM | 29.4 nM |  | 
AUAAUUUUAUAUAUCUUAUUUAUCAGAAGGCAUAACAUGAGGAUCACCCAUGUAUAUUAUUGUUAUGAGGAUAUGAUUUAGUUA |  |  | 10.1 nM | 58.3 nM
UGGGUAAAUGUAGGAUAUCCAUAAUAAUAAUAAGGAGAAGGACAUGAGGAUCACCCAUGUACAGGGAAUUACCCAUUUCCUCUC |  |  | 1340 nM | 1170 nM
CUCGUGUAAGGAUAUGCGGGCGGGCGCGUUUGUGUUUGUUUGUAGAAGGUACAUGAGGAUCACCCAUGUACUGG |  |  | 25.5 nM | 57.4 nM
AAAAUGUGAGGAUAUCACGGAGCUCCGCGUGACGGAGCUCCUGAGAAGGCACAUGAGGAUCACCCAUGUCCUGU |  |  | 51.3 nM | 316 nM
UUGGUAUUUGUAGGAUAUCUGUCGCCACCGUGUGGAGAAGGACGAACAUGAGGAUCACCCAUGUAUCAUGGUGUGGGCUUUGCU |  |  | 302 nM | 317 nM
CUGAUGUGAGGAUAUCAACGCCAUGUCUUUGACAUGGCGCAUGAGAAGGCACAUGAGGAUCACCCAUGUACUUC |  |  | 23.3 nM | 125 nM
AAAAAAAAAGUCGAGGAUAUCCACAUGGCUACAUGAGGAUCACCCAUGUGAAGAAAAGCACAUGAGGAGAAGGCGACAAAAAAAAA | 28.1 nM | 13.7 nM |  | 
UUUUAACAUGAGGAUCACCCAUGUGAGGAUAUCGAAAUUUAUAUUUAUAUUUAUAAUACGAGAAGGCACAUUUU |  |  | 80.3 nM | 93.6 nM
AACAAACAUGAGGAUCACCCAUGUCAGGAUAUGGCGGCUAGUGUGCCACCGUACACUACCAGAAGGGACUGGGU |  |  | 212 nM | 151 nM
UCCAGGCGAGGAUAUACUUAGAUUUUUUCGUUUAGUCUCGAACAUGAGGAUCACCCAUGUAGAAGGUGCUUCAC |  |  | 45.6 nM | 42 nM
